Source: PubChem (several laboratories)
Compounds with a hit are over-represented: about 3.2% of the library has one in this group of screens.
SMARCA2 activ – SMARCA2 function activation, primary screen. MG213 cells, MMTV-luciferase reporter, dexamethasone, overnight. activation, % at 9.1 µM. 1% of 370,000 active; in the data active = activation above about 7.8%
NR2E3 ag-1 – activates human photoreceptor nuclear receptor NR2E3 | Q9Y5X4 | GST-NR2E3/biotin-RetCOR TR-FRET, 1536-well | inhibition of corepressor binding, % at 4.78 µM | 0.12% of 320,000 active | AID 2300;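 active = percent inhibition above the cutoff of mean plus 3 SD of all tested compounds, set per screening campaign, cut at about 20% in these data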
Target sequence (Q9Y5X4 whole entry, looked up): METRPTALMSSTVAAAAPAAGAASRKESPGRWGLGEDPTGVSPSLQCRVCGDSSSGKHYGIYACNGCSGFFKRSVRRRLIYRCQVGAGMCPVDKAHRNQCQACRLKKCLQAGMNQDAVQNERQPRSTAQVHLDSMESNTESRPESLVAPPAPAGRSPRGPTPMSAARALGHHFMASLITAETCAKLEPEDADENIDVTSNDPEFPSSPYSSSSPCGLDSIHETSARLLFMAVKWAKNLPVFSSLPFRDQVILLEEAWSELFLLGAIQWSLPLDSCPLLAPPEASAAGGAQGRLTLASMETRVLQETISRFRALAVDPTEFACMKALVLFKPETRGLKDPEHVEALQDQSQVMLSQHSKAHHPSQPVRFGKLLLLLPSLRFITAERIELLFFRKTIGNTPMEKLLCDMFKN
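Test system: GST-NR2E3 and biotin-RetCOR proteins | Quantity: 1.35 nM GST-tagged NR2E3 final | Medium: Tris pH 7.5 | Also added: 7 nM biotin-RetCOR | Dosing: Compound at 4.8 µM, single dose | Timing: 5 h at 4 °C | Detection: Time-resolved FRET | Read-out basis: Percent inhibition | Benchmarks: Biotin wells as high control, 0.6% DMSO wells as low control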
DAX1 inh-1 – NR0B1 (DAX1) inhibition; P51843; HEK293 Gal4-DAX1 luciferase reporter, luminescence; inhibition, % at 6.75 µM; 0.99% of 340,000 active;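 active = inhibition above the mean over all tested compounds plus 3 SD, cut at about 4.2% in these data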;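 note: inhibition shows as a rise in luminescence from relieved DAX1 repression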
Target sequence (P51843 207-470 limits assumed): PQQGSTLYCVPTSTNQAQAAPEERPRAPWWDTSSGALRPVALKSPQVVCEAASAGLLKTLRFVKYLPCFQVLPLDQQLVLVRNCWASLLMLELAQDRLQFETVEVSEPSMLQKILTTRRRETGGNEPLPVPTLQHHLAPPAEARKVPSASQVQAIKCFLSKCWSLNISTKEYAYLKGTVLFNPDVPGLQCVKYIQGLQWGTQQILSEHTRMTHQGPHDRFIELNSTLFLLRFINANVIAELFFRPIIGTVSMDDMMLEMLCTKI
DAX1 inh-2 – inhibitors of DAX1 repression of SF-1 activated StAR promoter. HEK293T StAR-luciferase reporter, SF-1/DAX-1 repression relief. inhibition, % at 6.8 µM. 1.1% of 370,000 active. AID 652010;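 active = inhibition above the mean over all tested compounds plus 3 SD, cut at about 3.6% in these data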;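 note: higher inhibition means more luminescence from relief of DAX-1 repression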
NR2E3 ag-2 – agonists of human NR2E3 nuclear receptor | Q9Y5X4 | CHO-S Gal4-NCOR/VP16-NR2E3 two-hybrid, luciferase | inhibition of corepressor binding, % at 3.98 µM | 0.35% of 360,000 active | AID 602229;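 active = inhibition above the mean of all tested compounds plus 3 SD, cut at about 70% in these data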;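 note: higher means lower luciferase signal from less NR2E3 corepressor binding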
JMJD2C inh – blocks human GASC-1 demethylase activity. inhibition, % at 2.35 µM. 0.069% of 330,000 active. AID 2099. Q9H3R0. GST-JMJD2C(1-420) H3K9me3 demethylation, DELFIA europium;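 active = more than half of a compound's replicate wells show inhibition beyond 50%, single wells judged on their own value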;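 note: signal counts dimethyl H3K9 product captured on neutravidin plate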
SMARCA2 conf – confirmation of SMARCA2 (BRM) function activators; shares compounds with SMARCA2 activ; MG213 cells, MMTV-luciferase with dexamethasone, luminescence, overnight; MG213 cells expressing E1A, Rb sequestered; DMSO wells 0%, reference activator 100%; activation, % at 9.1 µM; 30% of 3,500 active; AID 652260;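 active = activation above its plate's cutoff, the mean activation of tested wells plus 3 SD, cut at about 7.9% in these data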
GAL4-VP16 Luc – GAL4-VP16 reporter activation counter-screen; shares compounds with SMARCA2 activ; HEK293 GAL4-VP16 pG5luc reporter, luciferase luminescence; scaled: DMSO wells 0%, SAHA wells 100%; activation, % at 9.1 µM; 41% of 3,500 active;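 active = activation above the solvent-only control well mean plus 3 SD, averaged across control plates, cut at about 5.2% in these data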
Of the large screens only hits and unclear results are named; the others gave an inactive call (follow-up assays come after a bar, where shown).

O=[N+]([O-])c1ccccc1N/N=C\c1ccccc1Cl	none
CC[C@H](CCCc1ccccc1OC)CCS(=O)(=O)N(C)C	none (no result: NR2E3 ag-1, DAX1 inh-1, NR2E3 ag-2, JMJD2C inh)
CCN(CC)CCNc1ncnc2c1sc1nc(N3CCCC3)c3c(c12)CC(C)(C)OC3	SMARCA2 activ 8.3 | SMARCA2 conf inactive | GAL4-VP16 Luc inactive
COc1ccc(N2CCN(C(=O)[C@@H](NC(=O)c3ccccc3Cl)C(C)C)CC2)cc1	none
Cc1ccc(NC(=O)CCS(=O)(=O)c2ccccc2)cc1C	none (no result: NR2E3 ag-1, DAX1 inh-1, NR2E3 ag-2, JMJD2C inh)
Cc1ccc(-n2c(C)c(C)c3c(NCCCO)ncnc32)cc1	SMARCA2 activ 10 (no result: NR2E3 ag-1) | SMARCA2 conf 12 | GAL4-VP16 Luc 8.6
O=C(CS(=O)c1ccc(C(F)(F)F)cc1[N+](=O)[O-])Oc1ccccc1 (stereo not drawn)	SMARCA2 activ 16 | SMARCA2 conf inactive | GAL4-VP16 Luc inactive
COC(C(=O)Nc1ccc(Br)cc1F)c1ccccc1 (stereo not drawn)	none
O=C(CSc1nnc(COc2ccccc2)n1-c1ccc(Cl)cc1)Nc1ccc(OCc2ccccc2)cc1	none (no result: NR2E3 ag-1, DAX1 inh-1, NR2E3 ag-2, JMJD2C inh)
Oc1ccc(Cl)cc1CNCC1CCCO1 (stereo not drawn)	none
CCCCCCOC(=O)c1ccc(N)cc1	SMARCA2 activ 8.0 | SMARCA2 conf inactive | GAL4-VP16 Luc 5.8
CC(c1ccccc1)N1CCn2c(nc3cc(NC(=O)c4cccs4)ccc32)C1 (stereo not drawn)	SMARCA2 activ 9.9 | SMARCA2 conf inactive | GAL4-VP16 Luc inactive
O=C(NCc1ccc(C(=O)NCC2CCCO2)cc1)c1cccc(Br)c1 (stereo not drawn)	none (no result: NR2E3 ag-1, DAX1 inh-1, NR2E3 ag-2, JMJD2C inh)
C=CCNC(=O)c1ccc2c3n(nc2c1)-c1ccccc1CO3	none
Cn1c(N)c(C(=O)Nc2ccc3ccccc3c2)sc1=S	SMARCA2 activ 10 | SMARCA2 conf inactive | GAL4-VP16 Luc 12
CC1(C)Cc2c(C#N)c(NCCO)nc(-c3ccco3)c2CO1	SMARCA2 activ 8.6 (no result: DAX1 inh-1) | SMARCA2 conf inactive | GAL4-VP16 Luc inactive
COc1cccc(Cn2nnc(C(=O)Nc3ccc(C)cc3)c2N)c1	none
COc1cc2c(cc1OC)CN1CCc3cc(OC)c(OC)cc3C1C2 (stereo not drawn)	none (no result: NR2E3 ag-1, DAX1 inh-1, JMJD2C inh)
O=C(CCc1ccccc1)N[C@H]1[C@@H](O)CCC[C@]12C(=O)N(Cc1ccccc1)c1ccccc12	none (no result: NR2E3 ag-1, DAX1 inh-1, NR2E3 ag-2, JMJD2C inh)
COc1ccc(CNCC#Cc2ccc(C)cc2)c(OC)c1	none (no result: NR2E3 ag-1, DAX1 inh-1, NR2E3 ag-2, JMJD2C inh)
COc1ccc(OC)c(Nc2ncnc3sccc23)c1	none
COC(=O)N(C)C[C@H]1OCc2cnnn2CCCC(=O)N([C@@H](C)CO)C[C@@H]1C	SMARCA2 activ 8.6 (no result: NR2E3 ag-1, JMJD2C inh) | SMARCA2 conf inactive | GAL4-VP16 Luc inactive
Nc1c(C(=O)Nc2ccc(F)cc2)sc(=S)n1-c1ccccc1F	SMARCA2 activ 8.4 | SMARCA2 conf inactive | GAL4-VP16 Luc inactive
Cc1cccn2cc(-c3cccc(NC(=O)c4cccs4)c3)nc12	SMARCA2 activ 9.4 | SMARCA2 conf inactive | GAL4-VP16 Luc inactive
COC(=O)c1ccc(CSc2nc3ccccc3o2)cc1	none
CC(C)(C)NC(=O)NCCc1ccccc1	SMARCA2 activ 9.9 | SMARCA2 conf 10.2 | GAL4-VP16 Luc 8.2
O=C(CN1C(=O)S/C(=C/C=C/c2ccccc2)C1=O)Nc1ccc(C(=O)O)cc1	SMARCA2 activ 12.2 | SMARCA2 conf inactive | GAL4-VP16 Luc inactive
COc1cc(/C=C/c2nc3ccccc3s2)cc(OC)c1O	SMARCA2 activ 11.1 | SMARCA2 conf inactive | GAL4-VP16 Luc inactive
Cc1ccc(Cc2c(-c3cccc(Br)c3)nc3ccc(C)cn23)cc1	none (no result: NR2E3 ag-1, DAX1 inh-1, NR2E3 ag-2, JMJD2C inh)
CC(C)n1nnnc1C1c2ccccc2C(=O)N1CCc1ccccc1F (stereo not drawn)	SMARCA2 activ 8.8 (no result: NR2E3 ag-1, DAX1 inh-1, JMJD2C inh) | SMARCA2 conf inactive | GAL4-VP16 Luc 7.4
Cc1ccccc1-c1cc2nc(NCc3ccncc3)n(C)c(=O)c2s1	SMARCA2 activ 11.3 (no result: NR2E3 ag-1, DAX1 inh-1, JMJD2C inh) | SMARCA2 conf inactive | GAL4-VP16 Luc inactive
CC(=O)C1=C(S(=O)(=O)c2ccc(C)cc2)CS(=O)(=O)C1	SMARCA2 activ 9.1 (no result: NR2E3 ag-1) | SMARCA2 conf 15.2 | GAL4-VP16 Luc inactive
Brc1ccc2nc(-c3ccco3)c(Cc3ccccc3)n2c1	SMARCA2 activ 10.3 (no result: NR2E3 ag-1, DAX1 inh-1, JMJD2C inh) | SMARCA2 conf inactive | GAL4-VP16 Luc inactive
O=[N+]([O-])c1ccccc1Nc1nc(-c2cccnc2)cs1	SMARCA2 activ 9.2 | SMARCA2 conf 9.6 | GAL4-VP16 Luc 7.7
CN(C)CCCNC(=O)C[C@H]1C[C@H](C(=O)N2CCOCC2)[C@@]2(CCC3CCCC3)c3[nH]c4cc(-c5ccco5)ccc4c3CCN2C1=O	SMARCA2 activ 8.2 (no result: NR2E3 ag-1, JMJD2C inh) | SMARCA2 conf inactive | GAL4-VP16 Luc inactive
CC(C)(C)NC(=O)C[C@H]1C[C@H](C(=O)N2CCOCC2)[C@@]2(CCC3CCCC3)c3[nH]c4cc(-c5ccco5)ccc4c3CCN2C1=O	none (no result: SMARCA2 activ, NR2E3 ag-1, DAX1 inh-2, JMJD2C inh)
CCOC(=O)[C@@]12CCCC=C1N(CCc1ccc(Cl)cc1)C(=O)[C@H]2CC(=O)N1CCSCC1	none (no result: NR2E3 ag-1, DAX1 inh-1, NR2E3 ag-2, JMJD2C inh)
CC(=O)c1c(O)cc(C(C)C)n(-c2ccccc2)c1=O	SMARCA2 activ 20.4 | SMARCA2 conf inactive | GAL4-VP16 Luc inactive
CN(C)C(=O)CCc1ccc2c3c([nH]c2c1)[C@]1(CCC2CCCC2)[C@@H](C(=O)N2CCOCC2)C[C@H](CC(=O)NCCc2ccccn2)C(=O)N1CC3	SMARCA2 activ 8.0 (no result: NR2E3 ag-1, JMJD2C inh) | SMARCA2 conf inactive | GAL4-VP16 Luc inactive
CCOC(=O)[C@@]12CCC3=C1N(CCC3)C(=O)[C@H](CC(=O)N1CCC(c3ccccc3)CC1)C2	none (no result: NR2E3 ag-1, DAX1 inh-1, NR2E3 ag-2, JMJD2C inh)
CS(=O)(=O)n1nc(-c2ccc(Cl)cc2)nc1N	SMARCA2 activ 8.5 | SMARCA2 conf inactive | GAL4-VP16 Luc inactive
COC(=O)[C@]12C[C@H](CC(=O)NCCc3ccccc3OC)C(=O)N(Cc3ccc(Cl)cc3Cl)C1=C[C@H](C(C)(C)C)O[C@@H]2C	none (no result: NR2E3 ag-1, DAX1 inh-1, NR2E3 ag-2, JMJD2C inh)
CS(=O)(=O)c1nc(-c2cccs2)cc(C(F)(F)F)n1	none (no result: SMARCA2 activ, DAX1 inh-1, DAX1 inh-2, NR2E3 ag-2)
COc1ccc(-n2c(C)c(C)c3c(NCCCO)ncnc32)cc1	SMARCA2 activ 11 (no result: NR2E3 ag-1) | SMARCA2 conf inactive | GAL4-VP16 Luc 5.4
COc1ccc(CN2CCNC(=O)C2CC(=O)O)cc1OC (stereo not drawn)	SMARCA2 activ 12.4 | SMARCA2 conf inactive | GAL4-VP16 Luc inactive
O=C1CCC(C(=O)N2CCCCCC2)CN1Cc1cccc(C(F)(F)F)c1 (stereo not drawn)	SMARCA2 activ 9.2 | SMARCA2 conf inactive | GAL4-VP16 Luc inactive
CN(C)c1ccc(Cl)c(NC(N)=S)c1	SMARCA2 activ 8.2 (no result: NR2E3 ag-1, JMJD2C inh) | SMARCA2 conf inactive | GAL4-VP16 Luc inactive
COc1cccc(OCC(C)CN2CCC(C(O)(c3ccccc3)c3ccccc3)CC2)c1 (stereo not drawn)	none (no result: NR2E3 ag-1, DAX1 inh-1, NR2E3 ag-2, JMJD2C inh)
Cc1cc(C)c2cc(C(=O)N3CCC(C(=O)c4ccc(F)cc4)CC3)[nH]c2c1	none (no result: JMJD2C inh)
